# Experimental data gathered from unrelated publications.
# Protocols differ between the studies behind these lines.
SMILES,target or system,test,system,setting,quantity,result
CC(C)CCCCCCCCCCCCCCc1cc(O)cc(O)c1,Streptococcus pneumoniae,microbial growth,,,IC50,46.3 µM
COC(=O)c1cc(-c2cccc(NC(=O)Nc3ccc(Cl)c(C(F)(F)F)c3)c2)on1,Klebsiella pneumoniae,"microbial growth, broth dilution",BAA1705,,MIC,> 64 µg/mL
Cc1ccc(CN2C(=O)/C(=N\NC(=O)c3cc4ccccc4[nH]3)c3ccccc32)cc1,HT-29,cell growth or viability,,,IC50,2.45 µM
COC(=O)c1cc(-c2cccc(NC(=S)Nc3cc(C(F)(F)F)cc(C(F)(F)F)c3)c2)on1,Klebsiella pneumoniae,"microbial growth, broth dilution",BAA1705,,MIC,> 64 µg/mL
O=C(N/N=C1\C(=O)N(Cc2ccccc2)c2ccccc21)c1cc2ccccc2[nH]1,HT-29,cell growth or viability,,30 µM,inhibition,92.7%
COC(=O)c1cc(-c2cccc(NC(=O)Nc3ccc(C(F)(F)F)cc3)c2)on1,Klebsiella pneumoniae,"microbial growth, broth dilution",BAA1705,,MIC,> 64 µg/mL
CC(C)CCCCCCCCCCCCc1cc(O)cc(O)c1,Streptococcus pneumoniae,microbial growth,,,IC50,77.3 µM
COC(=O)c1cc(-c2cccc(NC(=S)Nc3ccccc3Cl)c2)on1,Klebsiella pneumoniae,"microbial growth, broth dilution",BAA1705,,MIC,> 64 µg/mL
CCCCCCCCCCCCCCCCCCCCc1cc(O)cc(O)c1,Streptococcus pneumoniae,microbial growth,,,IC50,> 200 µM
COC(=O)c1cc(-c2cccc(NC(=O)Nc3ccc(F)c(F)c3)c2)on1,Klebsiella pneumoniae,"microbial growth, broth dilution",BAA1705,,MIC,> 64 µg/mL
O=C(N/N=C1\C(=O)N(Cc2ccc(Cl)cc2)c2ccccc21)c1cc2ccccc2[nH]1,HT-29,cell growth or viability,,30 µM,inhibition,93.7%
COc1ccc(C=CC(=O)c2ccc(-c3ccccc3)cc2)cc1OC,Mycobacterium tuberculosis variant bovis BCG,microbial growth,BCG,7 days,MIC,100 µg/mL
N#Cc1ccc(CN2C(=O)/C(=N\NC(=O)c3cc4ccccc4[nH]3)c3ccccc32)cc1,HT-29,cell growth or viability,,30 µM,inhibition,81.6%
COC(=O)c1cc(-c2cccc(NC(=O)Nc3ccc(OC)cc3)c2)on1,Klebsiella pneumoniae,"microbial growth, broth dilution",BAA1705,,MIC,> 64 µg/mL
O=C(N/N=C1\C(=O)N(Cc2ccccc2)c2ccc(Cl)cc21)c1cc2ccccc2[nH]1,Swiss-3T3,cell growth or viability,,72 h,IC50,3.49 µM
O=C(Nc1cccc(-c2cc(C(=O)O)no2)c1)Nc1ccc(Cl)c(Cl)c1,Klebsiella pneumoniae,"microbial growth, broth dilution",BAA1705,,MIC,> 64 µg/mL
Cc1cccc(-n2ncc(Cl)c(Cl)c2=O)c1,NCI-H1650,"cell growth or viability, resazurin",,96 h,IC50,1.24 µM
C=CC(c1ccc(-c2ccc(O)cc2)cc1)n1ccnc1 (stereo not drawn),Mycobacterium tuberculosis variant bovis BCG,microbial growth,BCG,,MIC50,> 50 µM
CCC1(c2ccc(N)cc2)CCC(=O)NC1=O (stereo not drawn),A2780,"cell growth or viability, CCK-8",,48 h,IC50,> 50 µM
N#Cc1c[nH]c2ccccc12,Cryptosporidium parvum,parasite growth,HCT-8,"24 h, intracellular",EC50,163 µM
COc1c2c(cc3c1OCO3)[C@]13C=C[C@H](OC)C[C@@H]1[N@](C2)C[C@H]3OC(=O)c1ccco1,HT-29,"cell growth or viability, WST-1",,,IC50,> 10 µM
N#CCc1c[nH]c2ccccc12,Cryptosporidium parvum,parasite growth,HCT-8,"24 h, intracellular",EC90,1230 µM
O=C(N/N=C1\C(=O)N(Cc2ccccc2)c2ccc(F)cc21)c1cc2ccccc2[nH]1,HT-29,cell growth or viability,,,IC50,3.5 µM
CCC(CCCCCCCCCCc1cc(O)cc(O)c1)C(C)C (stereo not drawn),Klebsiella pneumoniae,microbial growth,ATCC29665,,IC50,> 200 µM
